Source: PubChem
Rtt109 HAT inh: blocks Candida albicans Rtt109/Vps75 acetyltransferase activity. Q5AAJ8. purified Rtt109/Vps75, ThioGlo CoA-SH fluorescence, 4 h. inhibition, % at 34.9 µM. 0.16% of 330,000 active;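 active = inhibition of at least 50% in every replicate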
CSN inh: CSN deneddylation inhibition | inhibition, % at 12.5 µM | AID 651999 | 0.38% of 360,000 active | Q92905 | Purified CSN, SCF-Nedd8-OG deneddylation, fluorescence polarization;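 active = pattern-corrected inhibition above about 35%, with an unprinted fluorescence ratio check between 0.5 and 1.5, limit read from the data, passing the limit was not always enough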;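 also: 0% = enzyme with substrate and 100% = substrate without enzyme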
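Assay system: purified human Csn5 enzyme expressed in HEK293T cells; measure: % inhibition; also added: SCFSkp2-Nedd8OG substrate at 10 nM final; technique: fluorescence polarization; times: reaction 90 min, room temperature; medium: Tris buffer pH 7.5, NaCl, DTT, Tween-20, trehalose, ovalbumin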
HNF4A DNA FP: change in binding of human HNF4 alpha to DNA. P41235. activity change, % at 10 µM. HNF4a-FITC DNA binding, fluorescence polarization, 1 h. 0.3% of 360,000 active; in the data active = activity change above about 30%, passing the limit was not always enough
Target sequence (P41235 whole entry, looked up): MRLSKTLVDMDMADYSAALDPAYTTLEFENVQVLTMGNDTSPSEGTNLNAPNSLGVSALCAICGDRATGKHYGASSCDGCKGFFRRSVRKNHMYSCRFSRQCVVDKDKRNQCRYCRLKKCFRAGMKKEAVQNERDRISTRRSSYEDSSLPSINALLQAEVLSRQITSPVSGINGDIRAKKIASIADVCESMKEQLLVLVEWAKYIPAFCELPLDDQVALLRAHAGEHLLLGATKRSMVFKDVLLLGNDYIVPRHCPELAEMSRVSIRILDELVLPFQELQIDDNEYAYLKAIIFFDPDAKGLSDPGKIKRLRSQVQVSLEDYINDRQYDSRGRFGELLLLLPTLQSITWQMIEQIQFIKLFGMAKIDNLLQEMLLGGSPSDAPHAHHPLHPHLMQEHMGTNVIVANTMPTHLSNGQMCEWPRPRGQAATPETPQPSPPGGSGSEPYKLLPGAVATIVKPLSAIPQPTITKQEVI
TPT1 inhibitor: blocks Candida albicans tRNA 2'-phosphotransferase; inhibition, % at 5 µM; recombinant caTPT1, FP RNA substrate dephosphorylation; 0.81% of 300,000 active;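 active = inhibition above the mean of all tested compounds plus 3 SD, set per screening campaign, cut at about 24% in these data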;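 also: plate controls were DMSO alone for no effect and ferristatin control at 100 nM for full effect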
caTPT1 confirm: TPT1 (C. albicans) inhibition, confirmation; inhibition, % at 5 µM; recombinant caTPT1, fluorescence polarization, RNase T1 coupled; 74% of 2,400 active; shares compounds with TPT1 inhibitor;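 active = inhibition above the primary screen limit, the mean inhibition of all tested compounds plus 3 SD, cut at about 25% in these data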
RNase T1 inh: RNase T1 inhibition in TPT1 counter-screen; shares compounds with TPT1 inhibitor; inhibition, % at 5 µM; RNase T1 cleavage, fluorescence polarization, 1536-well; 83% of 2,400 active; AID 2153;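 active = inhibition above the solvent-only control well mean plus 3 SD, limit set per screening run, cut at about 23% in these data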;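 also: plate controls were DMSO wells with enzyme for no effect and wells without RNase T1 for full effect; inhibitors block cleavage so intact labeled substrate keeps polarization high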
Target sequence (P00651 whole entry, looked up): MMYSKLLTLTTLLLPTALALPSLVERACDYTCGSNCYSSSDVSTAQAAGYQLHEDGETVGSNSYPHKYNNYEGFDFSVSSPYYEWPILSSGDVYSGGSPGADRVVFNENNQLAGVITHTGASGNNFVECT
Active calls of the source: *; ! = a repeat was not active. Hits are enriched below; roughly 1.2% of the tested compounds scored in any of these assays.

For CN1C(=O)[C@@H]2[C@H](C1=O)[C@@H]1C(=O)Nc3ccccc3C(=O)N1[C@@H]2c1ccc(Br)cc1 the results were Rtt109 HAT inh 0, CSN inh -1, HNF4A DNA FP 1 and TPT1 inhibitor -2.
Screening CN(C)c1ccc(/C=C2/SC(=O)N(CCN=C3NS(=O)(=O)c4ccccc43)C2=O)cc1 returned Rtt109 HAT inh -1, CSN inh 4, HNF4A DNA FP 11, TPT1 inhibitor 33*, caTPT1 confirm 28* and RNase T1 inh 38*.
CCOC(=O)N1CCc2c(sc3nc4n(c(=O)c23)N=C(c2ccc(OC)cc2)CS4)C1 was read as Rtt109 HAT inh -4, CSN inh 1, HNF4A DNA FP 1 and TPT1 inhibitor -2.
For CN(C(=O)COC(=O)c1ccc2ccccc2n1)C1CCCCC1 the results were Rtt109 HAT inh 15, CSN inh -1 and HNF4A DNA FP -1.
For CCNC(=O)C1CC(=O)N(c2ccc(OCC)cc2)C1 (centres undefined) the results were CSN inh -2, HNF4A DNA FP 3 and TPT1 inhibitor -5.
For COc1ccc(CCNC(=O)CN2C(=O)NC3(CCCCC3C)C2=O)cc1 (centres undefined) the results were Rtt109 HAT inh 51*, CSN inh -3 and HNF4A DNA FP 4.
For O=C(CN1CCOCC1)Nc1cccc(C(=O)Nc2cccc(C(F)(F)F)c2)c1 the results were Rtt109 HAT inh -1, CSN inh 4, HNF4A DNA FP 1 and TPT1 inhibitor -1.
`Cc1ccc2c(CN3CCN(c4ccccc4F)CC3)cc(=O)oc2c1` gave CSN inh -3 and HNF4A DNA FP 1.
`CSc1nc(=S)n(-c2ccc([N+](=O)[O-])cc2)c(C)c1C(C)=O` gave Rtt109 HAT inh 4, CSN inh 4, HNF4A DNA FP -3 and TPT1 inhibitor -2.
COC(=O)c1c(-c2ccc3ccccc3c2)csc1NC(=O)Cc1ccc(OC)c(OC)c1 was read as Rtt109 HAT inh -4, CSN inh 5, HNF4A DNA FP 35, TPT1 inhibitor 39*, caTPT1 confirm 63* and RNase T1 inh 70*.
Screening Cc1nnc(SCc2nc3ccccc3s2)n1-c1ccccc1 returned Rtt109 HAT inh -1, CSN inh 5, HNF4A DNA FP 13 and TPT1 inhibitor 15.
For Oc1ccc(C[C@H]2CNCCN2CC2(c3ccccc3)CC2)cc1 the results were Rtt109 HAT inh 4, CSN inh 0, HNF4A DNA FP 2 and TPT1 inhibitor -3.
Screening CCCc1cc(C(=O)Cc2ccc(C(=O)OCC)o2)c(O)cc1O returned Rtt109 HAT inh -2, CSN inh 8, HNF4A DNA FP 17, TPT1 inhibitor 24*, caTPT1 confirm 20 and RNase T1 inh 30*.
Screening CCOC(=O)c1sc2ncnc(Nc3cccc(C(=O)O)c3)c2c1C returned Rtt109 HAT inh -4, CSN inh 2, HNF4A DNA FP -2 and TPT1 inhibitor 4.
Cn1cc(/C=N\NC(=O)C2COc3ccccc3O2)c2ccccc21 (centres undefined) was read as TPT1 inhibitor 2.
For Cc1c(/C=N\NC(=O)C2COc3ccccc3O2)c2ccccc2n1C (centres undefined) the results were Rtt109 HAT inh 6, CSN inh 4, HNF4A DNA FP -1, TPT1 inhibitor 51*, caTPT1 confirm 4 and RNase T1 inh 4.
N#C/C(=C\c1ccc(Sc2ccccc2)o1)c1nc2ccccc2[nH]1 was read as Rtt109 HAT inh 6, CSN inh -5, HNF4A DNA FP 11, TPT1 inhibitor 51*, caTPT1 confirm 60* and RNase T1 inh 70*.
For CC(/C=C1\SC(=S)N(CCC(=O)Nc2cccc(C(=O)O)c2)C1=O)=C\c1ccccc1 the results were Rtt109 HAT inh 12, CSN inh 16, HNF4A DNA FP 7, TPT1 inhibitor 25*, caTPT1 confirm 43* and RNase T1 inh 56*.
COc1ccc2c(/C=C/c3cc[n+](C)cc3)c[nH]c2c1 was read as Rtt109 HAT inh -2, CSN inh 25, HNF4A DNA FP 36*, TPT1 inhibitor 43*, caTPT1 confirm 47* and RNase T1 inh 59*.
Screening CN(C)S(=O)(=O)c1ccc(Cl)c(NC(=O)C2CCN(S(=O)(=O)c3cccs3)CC2)c1 returned Rtt109 HAT inh -20, CSN inh -1 and HNF4A DNA FP 0.
Screening COc1ccc(-n2c(O)c(/C=N/NS(=O)(=O)c3ccc(C)c([N+](=O)[O-])c3)c3ccccc3c2=O)cc1OC returned Rtt109 HAT inh 3, CSN inh 148, HNF4A DNA FP 172, TPT1 inhibitor 100*, caTPT1 confirm 114* and RNase T1 inh 113*.
CCN1CCN(Cc2ccc(NC(=O)c3ccc(C)c(/C=C/c4cnc(Nc5cc(N6CCNCC6)nc(C)n5)cn4)c3)cc2C(F)(F)F)CC1 was read as Rtt109 HAT inh 25, CSN inh 57*!, HNF4A DNA FP 125, TPT1 inhibitor 78*, caTPT1 confirm 83* and RNase T1 inh 87*.
`CN(C)/C=C/C(=O)c1ccc(N2CCN(c3ncc(C(F)(F)F)cc3Cl)CC2)cc1` gave Rtt109 HAT inh 0, CSN inh -1, HNF4A DNA FP 2, TPT1 inhibitor 80*, caTPT1 confirm 15 and RNase T1 inh 19.
For CC(C)N1CCc2c(sc(NC(=S)NC(=O)c3ccccc3)c2C#N)C1 the results were Rtt109 HAT inh -42, CSN inh 40*, HNF4A DNA FP 44*, TPT1 inhibitor 94*, caTPT1 confirm 81* and RNase T1 inh 86*.
Screening CCCn1c(NC(=O)CCS(=O)(=O)c2ccc(C)cc2)nc2ccccc21 returned Rtt109 HAT inh -4, CSN inh 4, HNF4A DNA FP 18, TPT1 inhibitor 46*, caTPT1 confirm 58* and RNase T1 inh 68*.
For N#C/C(=C/c1cc(Cl)c(O)c(Cl)c1)C(=O)N1CCCCC1 the results were Rtt109 HAT inh 14, CSN inh -4, HNF4A DNA FP 4 and TPT1 inhibitor -1.
`CCOC(=O)c1c(NC(=O)C(C)Sc2cccc[n+]2[O-])sc2c1CCN(Cc1ccccc1)C2` (centres undefined) gave Rtt109 HAT inh 6, CSN inh 10, HNF4A DNA FP 4, TPT1 inhibitor 71*, caTPT1 confirm 77* and RNase T1 inh 86*.
CCN(CC)c1ccc(/C=N/NC(=O)c2cccc(S(=O)(=O)Nc3ccccc3OC)c2)c(O)c1 was read as Rtt109 HAT inh 1, CSN inh 7, HNF4A DNA FP 18, TPT1 inhibitor 55*, caTPT1 confirm 78* and RNase T1 inh 87*.
Cc1cc2nc(/C(C#N)=C\c3ccc(-c4ccccc4C(=O)O)o3)[nH]c2cc1C was read as Rtt109 HAT inh -9, CSN inh 118, HNF4A DNA FP 148, TPT1 inhibitor 138*, caTPT1 confirm 145* and RNase T1 inh 136*.
For COCCN(CCOC)Cc1c(O)ccc2c1O/C(=C\c1ccc(C)o1)C2=O the results were Rtt109 HAT inh 3, CSN inh 10, HNF4A DNA FP 32, TPT1 inhibitor 27*, caTPT1 confirm 34* and RNase T1 inh 46*.
Screening CN(C(=O)COC(=O)c1ccccc1SCC(=O)N1CCCC1)C1(C#N)CCCCC1 returned Rtt109 HAT inh -3, CSN inh 4 and HNF4A DNA FP 7.
